High-throughput results deposited in PubChem by The Scripps Research Institute Molecular Screening Center.
CHO parental Ca = ATP-evoked calcium signal inhibitors, parental CHO, primary screen, counter-screen for OX1R antagonist project, cell-based, fluorescence, Fluo-8 calcium dye; parental CHO-K1, ATP-induced calcium, Fluo-8 fluorescence; inhibition, % at 5.6 µM; 0.63% of 330,000 active; AID 463079, 2010;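 active = inhibition above that plate's mean sample inhibition plus 3 SD, cut at about 26% in these data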;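 also: 0% = ATP-challenged DMSO wells and 100% = DMSO wells without ATP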
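test system = CHO parental line | reagent = ATP stimulus | measured by = intracellular calcium via Fluo-8 no-wash fluorescent dye | control set = ATP and no-ATP DMSO wells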
CHO-K1 Ca antag = counter-screen for M1 antagonists: effect in parental CHO-K1 cells. 0.6% of 360,000 active. AID 602250. ATP-induced calcium, Fluo-8 fluorescence. inhibition, % at 3 µM;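 active = inhibition above a per-plate cutoff, the plate's mean sample inhibition plus 3 SD, cut at about 24% in these data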;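 also: 0% = DMSO plus EC80 ATP and 100% = DMSO alone without ATP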
CHO-K1 Ca PAM = nonselective calcium activators in parental CHO-K1 cells, primary screen, counter-screen for M1 PAM project, cell-based, Fluo-8 calcium fluorescence, full deck, 1536-well | ATP EC20; 0% at ATP EC20, 100% at ATP max | activation, % at 3 µM | 0.02% of 360,000 active;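 active = activation above the run cutoff, the mean activation of all test compounds plus 3 SD, cut at about 40% in these data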;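 also: peak over basal fluorescence ratio in a 140 s read after ATP addition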
OX1R antag-1 = antagonists of human orexin 1 receptor (OX1R); Orexin/Hypocretin receptor type 1 (Homo sapiens), O43613; OX1R-expressing cells, FRET antagonist read-out; inhibition, % at 6.6 µM; 1.8% of 330,000 active; AID 485270, 2010; in the data active = inhibition mostly above about 38%, no sharp cut-off; inactive = mostly below about 40%;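 also: 0% = agonist challenge alone and 100% = reference antagonist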
Target sequence (O43613 whole entry, looked up): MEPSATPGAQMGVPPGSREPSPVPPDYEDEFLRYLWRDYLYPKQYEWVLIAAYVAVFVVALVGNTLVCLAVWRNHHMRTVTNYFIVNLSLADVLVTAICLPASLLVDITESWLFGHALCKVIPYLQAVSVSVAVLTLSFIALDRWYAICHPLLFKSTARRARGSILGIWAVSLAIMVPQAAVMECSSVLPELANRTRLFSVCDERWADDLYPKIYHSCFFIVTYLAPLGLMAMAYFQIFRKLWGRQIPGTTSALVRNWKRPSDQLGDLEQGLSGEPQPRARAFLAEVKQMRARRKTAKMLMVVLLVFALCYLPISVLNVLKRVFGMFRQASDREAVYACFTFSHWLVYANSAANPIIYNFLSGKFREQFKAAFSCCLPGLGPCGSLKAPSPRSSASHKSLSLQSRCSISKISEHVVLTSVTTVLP
M1 ag parental = counter-screen for M1 agonists: effect in parental CHO-K1 cells. Fluo-8 calcium fluorescence; scaled to maximal ATP response, vehicle zero. activation, % at 3 µM. 0.48% of 360,000 active; in the data active = activation above about 15%;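 also: untransfected CHO-K1 host cells lacking M1 receptor as counterscreen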
OX1R antag-2 = OX1R (HCRTR1) antagonists, primary screen, fluorescence, CHO/OX1R cells, Fluo-8 calcium, orexin A; Orexin/Hypocretin receptor type 1 (Homo sapiens), O43613; Fluo-8 calcium fluorescence; inhibition, % at 5 µM; 0.43% of 330,000 active;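 active = inhibition above its plate's threshold, mean inhibition of all tested compounds on the plate plus 3 SD, cut at about 37% in these data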;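 also: 0% = orexin A challenge wells and 100% = SB-334867-A antagonist wells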
OX1R Ca confirm = OX1R (HCRTR1) antagonists, confirmation, fluorescence, CHO/OX1R cells, Fluo-8 calcium, orexin A; shares compounds with OX1R antag-2; orexin A calcium Fluo-8 fluorescence; inhibition, % at 5 µM; 38% of 1,100 active; in the data active = inhibition above about 29%;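 also: 0% = agonist challenge alone and 100% = reference antagonist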
CHO Ca counter = ATP-evoked calcium inhibition in parental CHO, counter-screen for OX1R antagonist project, cell-based, fluorescence, CHO-K1, triplicate. inhibition, % at 5.6 µM. ATP-induced calcium, Fluo-8 fluorescence. 9.3% of 1,100 active. shares compounds with OX1R antag-2;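 active = inhibition above a per-plate limit, the mean inhibition of that plate's test compounds plus 3 SD, cut at about 25% in these data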;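 also: 0% = ATP challenge with DMSO and 100% = DMSO without ATP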
Starred values were filed as active, the others as inactive; · = no result shown. Only some compounds are listed: those with a hit (about 2.9% of all), similar ones and a draw of the others.

SMILES | CHO parental Ca | CHO-K1 Ca antag | CHO-K1 Ca PAM | OX1R antag-1 | M1 ag parental | OX1R antag-2 | OX1R Ca confirm | CHO Ca counter
Cc1ccc(NC(=O)/C(Cl)=C\c2ccccc2)cc1 | -22 | -15 | 8 | 30 | 0 | -21 | · | ·
COc1ccc2ccccc2c1/C=N/NC(=O)c1nnn(-c2nonc2N)c1CN(C)C | -11 | -9 | 14 | 6 | 0 | -13 | · | ·
O=C1CCCCC1Sc1nnc(-c2ccc3c(c2)OCO3)o1 (stereo not drawn) | -16 | -11 | 14 | 12 | 1 | -14 | · | ·
CCOC(=O)C(C)N1c2cccc3cccc(c23)S1(=O)=O (stereo not drawn) | · | -19 | 6 | · | 0 | · | · | ·
COc1ccc(C(=O)NCCCNC(=O)c2cnccn2)cc1Br | 4 | -1 | 8 | 7 | 1 | -4 | · | ·
Cc1ccc2c(CNCc3ccccc3)cc(=O)oc2c1 | -17 | -21 | 17 | 11 | 0 | -10 | · | ·
CCOc1ccccc1N1CCN(C(=O)c2ccc(S(=O)(=O)Nc3ccccc3)cc2)CC1 | 3 | 1 | -7 | 6 | 4 | 45* | 41* | -7
COC(=O)CSc1nnc(-c2ccc(S(=O)(=O)NCc3ccccc3Cl)cc2)o1 | 12 | 11 | 6 | 14 | 4 | 26 | 33* | 10
O=C(Cc1ccccc1)NNC(=O)c1ccc(Br)o1 | · | 3 | -3 | · | 0 | · | · | ·
Cc1cccn2c(=O)c3cc(C(=O)NCCc4ccccc4)c(=N)n(Cc4ccco4)c3nc12 | -9 | -21 | 9 | 14 | 3 | -27 | · | ·
CC(C)(C)c1cc2nc(N)nc(N)n2n1 | -12 | 6 | -13 | -5 | 0 | 50* | 6 | 5
CC(=O)Nc1ccc(NC(=O)CCCn2cnc3ccccc3c2=O)cc1 | -6 | 0 | 7 | -4 | 4 | -5 | · | ·
O=C1CCC([N+](=O)[O-])C(C2CC=CCC2)N1 (stereo not drawn) | 6 | -5 | 4 | 10 | -1 | 0 | · | ·
C[C@H]1CN([C@@H](C)CO)C(=O)CCCn2cc(nn2)CO[C@@H]1CN(C)C(=O)Nc1ccc(C(F)(F)F)cc1 | · | -14 | 16 | · | 0 | · | · | ·
COc1ccc(Cl)cc1NC(=O)CCCn1c(=O)c2cccn2c2cccnc21 | · | -14 | 13 | · | 0 | · | · | ·
Cn1cc(-c2csc(C(C)(O)c3cccnc3)n2)cn1 (stereo not drawn) | · | -8 | 16 | · | 0 | · | · | ·
COc1ccc(NC(=O)c2cc(-c3ccccc3Cl)on2)cc1OC | -25 | 11 | -22 | 41 | 1 | 37 | 30* | -3
CCN(CC)CC#CCOC(=O)C(O)(c1ccccc1)C1CCCCC1 (stereo not drawn) | -22 | · | · | 13 | · | -27 | · | ·
c1ccc2nc3c(nc2c1)CCCC3 | -3 | -8 | 9 | -3 | 0 | -10 | · | ·
Cc1cc(C)c(NC(=O)CN(C)CC(=O)Nc2cccc(S(=O)(=O)N(C)c3ccccc3)c2)c(C)c1 | 1 | -9 | -1 | 16 | 9 | 37* | 8 | -10
O=C(O)c1ccccc1C(=O)c1ccc(N2CCCC2)c([N+](=O)[O-])c1 | -1 | 5 | -10 | 21 | -1 | -25 | · | ·
COc1ccc(NC(=O)CCC(=O)N/N=C/c2cccnc2)cc1 | 1 | -15 | -9 | 6 | 1 | -1 | · | ·
O=C(COC(=O)c1ccc([N+](=O)[O-])o1)NC1CCCC1 | -10 | -12 | 18 | 32 | 2 | -1 | · | ·
O=C(O)c1cccc(NC(=O)c2cn(-c3ccccc3)nc2-c2cccc(Br)c2)c1 | 18 | 7 | 11 | 17 | 0 | 30 | 27 | 33*
CCNc1nc2c(c(=O)[nH]c(=O)n2C)n1CCCc1ccccc1 | -4 | -16 | 13 | 5 | 2 | 26 | 3 | 3
SMILES | CHO parental Ca | CHO-K1 Ca antag | CHO-K1 Ca PAM | OX1R antag-1 | M1 ag parental | OX1R antag-2 | OX1R Ca confirm | CHO Ca counter
O=C(NCCN1C(=O)S/C(=C\c2ccccc2)C1=O)c1cc(S(=O)(=O)N2CCOCC2)c(Cl)cc1Cl | 19 | 21 | -13 | 34 | 15* | 30 | 59* | 4
Cc1ccc(NC(=O)c2cc(-c3ccco3)on2)cc1C | -9 | 2 | -3 | 14 | 1 | -10 | · | ·
COc1ccccc1OCC(=O)OCC(=O)NCCN1C(=O)CSC1=O | 9 | 21 | 5 | 12 | 0 | 0 | · | ·
CCOc1cc(/C=N/NC(=O)c2cc(C)[nH]n2)ccc1OC(=O)c1ccc([N+](=O)[O-])cc1 | -17 | · | · | 19 | · | -42 | · | ·
Cc1cc(OCC(=O)Nc2cccc(S(=O)(=O)N3CCCCC3)c2)ccc1Cl | 3 | 3 | -15 | 6 | 9 | 36 | 16 | 14
C[C@H](CO)N1C[C@H](C)[C@@H](CN(C)CC2CC2)Oc2c(NC(=O)Cc3ccccc3)cccc2C1=O | -25 | 7 | 5 | 9 | -1 | -18 | · | ·
CCCOc1ccc(/C=N/NC(=O)CN(c2ccc(OCC)cc2)S(C)(=O)=O)cc1 | -13 | 16 | -13 | 5 | 4 | -46 | · | ·
CNc1cc(CSC)nc(SCc2ccc(Cl)cc2Cl)n1 | -12 | -20 | 17 | 36 | 1 | 53* | 3 | -9
NC(c1cccc(F)c1)c1nc(-c2ccc(Cl)cc2)cs1 (stereo not drawn) | · | -6 | 8 | · | 1 | · | · | ·
Cc1cc(NS(=O)(=O)c2ccc(NC(=O)Cc3ccc([N+](=O)[O-])cc3)cc2)nc(C)n1 | -4 | -10 | 11 | 20 | 1 | 7 | · | ·
COc1ccc(NS(=O)(=O)c2ccc(N3CCCCC3)c(N)c2)cc1 | 12 | 9 | -3 | 16 | 13 | 62* | 20 | 65*
Cc1cc(C)nc(/N=C(\N)Nc2ccc(SC(F)F)cc2)n1 | 18 | 15 | -18 | 13 | 30* | 35 | 64* | 21
